Source: ChEMBL document CHEMBL2311528, “Synthesis of spirolactone-type diterpenoid derivatives from kaurene-type oridonin with improved antiproliferative effects and their apoptosis-inducing activity in human hepatoma Bel-7402 cells” (Eur J Med Chem, 2013)
One block for each compound: values may come before it.

Key:
K562 [1] = experiment: Potency index, ratio of IC50 for oridonin to IC50 for test compound against human K562 cells; type: functional
Bel-7402 [2] = experiment: Induction of cell cycle arrest in human Bel7402 cells assessed as accumulation at S phase at 0.8 uM incubated for 48 hrs by propidium iodide staining based flow cytometry (reference value: 31.89%); type: functional
Procedure, shortened: (§1)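 Bel-7402 seeded at 5.0 × 10³ cells/well and grown 24 h at 37 °C. Exponentially growing cells were treated for 48 h, alongside untreated and DMSO-solvent controls. Cells were then centrifuged, fixed overnight in 70% ethanol at 4 °C, and analysed by flow cytometry for phase distribution.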

Bel-7402 [3] = experiment: Induction of apoptosis in human Bel7402 cells assessed as viable cells level at 0.8 uM incubated for 3 days by Annexin-V and propidium iodide double staining based flow cytometry (reference value: 92.6%); type: functional
Bel-7402 [4] = experiment: Induction of apoptosis in human Bel7402 cells assessed as viable cells level at 0.6 uM incubated for 3 days by Annexin-V and propidium iodide double staining based flow cytometry (reference value: 92.6%); type: functional
Bel-7402 [5] = experiment: Induction of apoptosis in human Bel7402 cells assessed as late apoptotic cells level at 0.6 uM incubated for 3 days by Annexin-V and propidium iodide double staining based flow cytometry (reference value: 2.4%); type: functional
Bel-7402 [6] = experiment: Induction of cell cycle arrest in human Bel7402 cells assessed as accumulation at G2/M phase at 1 uM incubated for 48 hrs by propidium iodide staining based flow cytometry (reference value: 4.75%); type: functional; procedure, shortened: as §1
Bel-7402 [7] = experiment: Induction of apoptosis in human Bel7402 cells assessed as viable cells level at 1 uM incubated for 3 days by Annexin-V and propidium iodide double staining based flow cytometry (reference value: 92.6%); type: functional
Bel-7402 [8] = experiment: Potency index, ratio of IC50 for oridonin to IC50 for test compound against human Bel7402 cells; type: functional
Bel-7402 [9] = experiment: Induction of cell cycle arrest in human Bel7402 cells assessed as accumulation at S phase at 0.6 uM incubated for 48 hrs by propidium iodide staining based flow cytometry (reference value: 31.89%); type: functional; procedure, shortened: as §1
Bel-7402 [10] = experiment: Induction of cell cycle arrest in human Bel7402 cells assessed as accumulation at G2/M phase at 0.6 uM incubated for 48 hrs by propidium iodide staining based flow cytometry (reference value: 4.75%); type: functional; procedure, shortened: as §1
Bel-7402 [11] = experiment: Induction of apoptosis in human Bel7402 cells assessed as necrotic cells level at 0.8 uM incubated for 3 days by Annexin-V and propidium iodide double staining based flow cytometry (reference value: 0.5%); type: functional
Bel-7402 [12] = experiment: Induction of apoptosis in human Bel7402 cells assessed as late apoptotic cells level at 1 uM incubated for 3 days by Annexin-V and propidium iodide double staining based flow cytometry (reference value: 2.4%); type: functional
MGC-803 [13] = experiment: Antiproliferative activity against human MGC803 cells assessed as growth inhibition by MTT assay; type: functional, cell-based
Procedure, shortened: (§2)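 Cells treated in triplicate over a range of concentrations at 37 °C in humidified 5% CO2. At 72 h, MTT (5 mg/mL) was added for 4 h, followed by DMSO solubilisation and OD at 490 nm. IC50 is the concentration giving 50% growth inhibition, reported as mean ± S.D. of three independent experiments.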

[14] = Antiproliferative activity against human CaEs17 cells assessed as growth inhibition by MTT assay; type: functional, cell-based; procedure, shortened: as §2
K562 [15] = experiment: Antiproliferative activity against human K562 cells assessed as growth inhibition by MTT assay; type: functional, cell-based
Procedure, shortened: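 K562 cells in log phase seeded at 5 × 10⁴ cells/mL and treated in triplicate across a 0.39–100 range. Cultures were kept at 37 °C in humidified 5% CO2. At 72 h, MTT (5 mg/mL) was added for 4 h, formazan was dissolved in DMSO, and OD was read at 490 nm. IC50 is the concentration giving 50% growth inhibition, reported as mean ± S.D. of three independent experiments.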

MGC-803 [16] = experiment: Potency index, ratio of IC50 for oridonin to IC50 for test compound against human MGC803 cells; type: functional
Bel-7402 [17] = experiment: Induction of apoptosis in human Bel7402 cells assessed as early apoptotic cells level at 0.8 uM incubated for 3 days by Annexin-V and propidium iodide double staining based flow cytometry (reference value: 4.5%); type: functional
[18] = Potency index, ratio of IC50 for oridonin to IC50 for test compound against human CaEs17 cells; type: functional
Bel-7402 [19] = experiment: Induction of apoptosis in human Bel7402 cells assessed as necrotic cells level at 0.6 uM incubated for 3 days by Annexin-V and propidium iodide double staining based flow cytometry (reference value: 0.5%); type: functional
Bel-7402 [20] = experiment: Antiproliferative activity against human Bel7402 cells assessed as growth inhibition by MTT assay; type: functional, cell-based; procedure, shortened: as §2
Bel-7402 [21] = experiment: Induction of apoptosis in human Bel7402 cells assessed as early apoptotic cells level at 0.6 uM incubated for 3 days by Annexin-V and propidium iodide double staining based flow cytometry (reference value: 4.5%); type: functional
Bel-7402 [22] = experiment: Induction of cell cycle arrest in human Bel7402 cells assessed as accumulation at G1 phase at 1 uM incubated for 48 hrs by propidium iodide staining based flow cytometry (reference value: 63.86%); type: functional; procedure, shortened: as §1
Bel-7402 [23] = experiment: Induction of cell cycle arrest in human Bel7402 cells assessed as accumulation at G2/M phase at 0.8 uM incubated for 48 hrs by propidium iodide staining based flow cytometry (reference value: 4.75%); type: functional; procedure, shortened: as §1
Bel-7402 [24] = experiment: Induction of cell cycle arrest in human Bel7402 cells assessed as accumulation at G1 phase at 0.6 uM incubated for 48 hrs by propidium iodide staining based flow cytometry (reference value: 63.86%); type: functional; procedure, shortened: as §1
Bel-7402 [25] = experiment: Induction of apoptosis in human Bel7402 cells assessed as late apoptotic cells level at 0.8 uM incubated for 3 days by Annexin-V and propidium iodide double staining based flow cytometry (reference value: 2.4%); type: functional
[26] = molecular target: Glutathione S-transferase P (Homo sapiens) (UniProt P09211); experiment: Inhibition of glutathione S-transferase pi in human Bel7402 cell lysates at 40 uM using CDNB and GSH as substrates by spectrophotometry; conditions: Bel-7402
Chain of Glutathione S-transferase P (Homo sapiens) (P09211 2-210 limits assumed): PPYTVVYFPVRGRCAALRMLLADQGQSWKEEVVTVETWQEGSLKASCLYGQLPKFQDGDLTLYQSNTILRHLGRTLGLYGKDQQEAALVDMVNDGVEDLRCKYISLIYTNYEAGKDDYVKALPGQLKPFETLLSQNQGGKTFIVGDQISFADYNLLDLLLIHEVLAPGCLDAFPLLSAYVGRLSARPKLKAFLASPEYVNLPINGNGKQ

Bel-7402 [27] = experiment: Induction of cell cycle arrest in human Bel7402 cells assessed as accumulation at G1 phase at 0.8 uM incubated for 48 hrs by propidium iodide staining based flow cytometry (reference value: 63.86%); type: functional; procedure, shortened: as §1
Bel-7402 [28] = experiment: Induction of apoptosis in human Bel7402 cells assessed as necrotic cells level at 1 uM incubated for 3 days by Annexin-V and propidium iodide double staining based flow cytometry (reference value: 0.5%); type: functional
Bel-7402 [29] = experiment: Induction of cell cycle arrest in human Bel7402 cells assessed as accumulation at S phase at 1 uM incubated for 48 hrs by propidium iodide staining based flow cytometry (reference value: 31.89%); type: functional; procedure, shortened: as §1
Bel-7402 [30] = experiment: Induction of apoptosis in human Bel7402 cells assessed as early apoptotic cells level at 1 uM incubated for 3 days by Annexin-V and propidium iodide double staining based flow cytometry (reference value: 4.5%); type: functional

IC50 (MGC-803 [13]): 1280 nM
IC50 (K562 [15]): 390 nM
IC50 (Bel-7402 [20]): 1390 nM
inhibition [26]: 0%
Structure (SMILES): C=C1C(=O)[C@@]23C(=O)OC[C@]4([C@@H](OC(C)=O)CCC(C)(C)[C@H]4C=O)[C@@H]2CC[C@H]1[C@H]3OC(=O)c1ccccc1Cl
Ratio IC50 (K562 [1]): 12
Activity (Bel-7402 [2]): 5.28%
Activity (Bel-7402 [3]): 80.9%
Activity (Bel-7402 [4]): 87.2%
Activity (Bel-7402 [5]): 3.8%
Activity (Bel-7402 [6]): 92.16%
Activity (Bel-7402 [7]): 66%
Ratio IC50 (Bel-7402 [8]): 5
Activity (Bel-7402 [9]): 20.73%
Activity (Bel-7402 [10]): 23.2%
Activity (Bel-7402 [11]): 0.3%
Activity (Bel-7402 [12]): 12.4%
IC50 [14]: 600 nM
Ratio IC50 (MGC-803 [16]): 4
Activity (Bel-7402 [17]): 9.6%
Ratio IC50 [18]: 18
Activity (Bel-7402 [19]): 0.1%
Activity (Bel-7402 [21]): 8.8%
Activity (Bel-7402 [22]): 7.84%
Activity (Bel-7402 [23]): 53.3%
Activity (Bel-7402 [24]): 56.07%
Activity (Bel-7402 [25]): 9.3%
Activity (Bel-7402 [27]): 41.69%
Activity (Bel-7402 [28]): 0.6%
Activity (Bel-7402 [29]): 0%
Activity (Bel-7402 [30]): 21%

IC50 (MGC-803 [13]): 3220 nM
IC50 (K562 [15]): 1500 nM
IC50 (Bel-7402 [20]): 3780 nM
Structure (SMILES): C=C1C(=O)[C@@]23C(=O)OC[C@]4([C@@H](OC(C)=O)CCC(C)(C)[C@H]4C=O)[C@@H]2CC[C@H]1[C@H]3OC(=O)CC
IC50 [14]: 2770 nM

IC50 (MGC-803 [13]): 3470 nM
IC50 (K562 [15]): 1740 nM
IC50 (Bel-7402 [20]): 3960 nM
inhibition [26]: 7.08%
Structure (SMILES): C=C1C(=O)[C@@]23C(=O)OC[C@]4([C@@H](OC(C)=O)CCC(C)(C)[C@H]4C=O)[C@@H]2CC[C@H]1[C@H]3OC(C)=O
IC50 [14]: 2800 nM

Structure (SMILES): CC(=O)O[C@H]1C(=O)[C@@]2(C)[C@H]([C@H](OC(=O)c3ccccc3)[C@]3(O)C[C@H](OC(=O)[C@H](O)[C@@H](NC(=O)c4ccccc4)c4ccccc4)C(C)=C1C3(C)C)[C@]1(OC(C)=O)CO[C@@H]1C[C@@H]2O [PACLITAXEL]
IC50 [14]: 430 nM

IC50 (MGC-803 [13]): 1900 nM
IC50 (K562 [15]): 1310 nM
IC50 (Bel-7402 [20]): 2090 nM
Structure (SMILES): C=C1C(=O)[C@@]23C(=O)OC[C@]4([C@@H](OC(C)=O)CCC(C)(C)[C@H]4C=O)[C@@H]2CC[C@H]1[C@H]3OC(=O)c1ccc(C)cc1
IC50 [14]: 1830 nM

IC50 (MGC-803 [13]): 5540 nM
IC50 (K562 [15]): 3150 nM
IC50 (Bel-7402 [20]): 5090 nM
Structure (SMILES): C=C1C(=O)[C@@]23C(=O)OC[C@]4([C@@H](OC(C)=O)CCC(C)(C)[C@H]4C=O)[C@@H]2CC[C@H]1[C@H]3OC(=O)c1ccc(C(F)(F)F)cc1
IC50 [14]: 9160 nM

IC50 (MGC-803 [13]): 1730 nM
IC50 (K562 [15]): 870 nM
IC50 (Bel-7402 [20]): 1510 nM
Structure (SMILES): C=C1C(=O)[C@@]23C(=O)OC[C@]4([C@@H](OC(C)=O)CCC(C)(C)[C@H]4C=O)[C@@H]2CC[C@H]1[C@H]3OC(=O)c1ccc(Cl)cc1
IC50 [14]: 1250 nM

IC50 (MGC-803 [13]): 2490 nM
IC50 (K562 [15]): 1560 nM
IC50 (Bel-7402 [20]): 3640 nM
Structure (SMILES): C=C1C(=O)[C@@]23C(=O)OC[C@]4([C@@H](OC(C)=O)CCC(C)(C)[C@H]4C=O)[C@@H]2CC[C@H]1[C@H]3OC(=O)CCCC
IC50 [14]: 2850 nM

IC50 (MGC-803 [13]): 1980 nM
IC50 (K562 [15]): 1140 nM
IC50 (Bel-7402 [20]): 1740 nM
Structure (SMILES): C=C1C(=O)[C@@]23C(=O)OC[C@]4([C@@H](OC(C)=O)CCC(C)(C)[C@H]4C=O)[C@@H]2CC[C@H]1[C@H]3OC(=O)c1ccc([N+](=O)[O-])cc1
IC50 [14]: 1600 nM

IC50 (MGC-803 [13]): 2530 nM
IC50 (K562 [15]): 1920 nM
IC50 (Bel-7402 [20]): 2470 nM
Structure (SMILES): C=C1C(=O)[C@@]23C(=O)OC[C@]4([C@@H](OC(C)=O)CCC(C)(C)[C@H]4C=O)[C@@H]2CC[C@H]1[C@H]3OC(=O)c1ccc(OC)cc1
IC50 [14]: 1960 nM

IC50 (MGC-803 [13]): 2180 nM
IC50 (K562 [15]): 1400 nM
IC50 (Bel-7402 [20]): 3050 nM
Structure (SMILES): C=C1C(=O)[C@@]23C(=O)OC[C@]4([C@@H](OC(C)=O)CCC(C)(C)[C@H]4C=O)[C@@H]2CC[C@H]1[C@H]3OC(=O)c1ccccc1
IC50 [14]: 1990 nM
